Data set [1] concerns Staphylococcus aureus. Kind of data set: Bactericidal activity against methicillin-resistant Staphylococcus aureus N315 in in vitro pharmacokinetic/pharmacodynamic model assessed as decrease in planktonic cell count at 10 mg/kg every 24 hrs measured after 48 hrs. The format is functional, organism-based. Details: dose 10 mg/kg. A digest of the protocol:
(§1)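 Biofilm reactor with polystyrene coupons. Conditioning: 24 h at 37°C in TSB with 1% glucose, then 16 h continuous flow of TSB with 10% glucose (30-min residence time). […] Coupons (biofilm cells, recovered by vortex/sonication) and medium (planktonic cells) sampled 0–72 h and plated on TSA. Limit of detection 2 log10 CFU/ml, extended to 1 by filtration. Duplicate models.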

Data set [2] has as its system Staphylococcus aureus. Kind of data set: Antimicrobial activity against methicillin-susceptible Staphylococcus aureus SH1000 by CLSI broth microdilution method. The class given is functional.
Data set [3] relates to Staphylococcus aureus. The experiment in a line: Antimicrobial activity against methicillin-resistant Staphylococcus aureus N315 by CLSI broth microdilution method. The class given is functional.
In data set [4] the test system is Staphylococcus aureus. The experiment in a line: Antimicrobial activity against methicillin-susceptible Staphylococcus aureus SH1000 assessed as inhibition of bacterial biofilm formation by CLSI broth microdilution method. The format is functional.
Data set [5] relates to Staphylococcus aureus. The experiment in a line: Bactericidal activity against methicillin-resistant Staphylococcus aureus N315 in in vitro pharmacokinetic/pharmacodynamic model assessed as decrease in biofilm bacterial count at 10 mg/kg every 24 hrs measured after 72 hrs. The format is functional. A digest of the protocol:
as §1

The subject of data set [6] is Staphylococcus aureus. Kind of data set: Bactericidal activity against methicillin-resistant Staphylococcus aureus N315 planktonic cell in in vitro pharmacokinetic/pharmacodynamic model assessed as decrease in bacterial count at 10 mg/kg every 24 hrs. The format is functional, organism-based. Set-up: dose 10 mg/kg. A digest of the protocol:
as §1

Data set [7] relates to Staphylococcus aureus. The experiment in a line: Bactericidal activity against Staphylococcus aureus in in vitro pharmacokinetic/pharmacodynamic model assessed as decrease in biofilm bacterial count at 10 mg/kg every 24 hrs. The format is functional. In short, it runs like this:
(§2)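 MSSA SH1000 or MRSA N315 biofilm was conditioned for 40 h (24 h batch in 1% glucose TSB at 37°C, then 16 h flow in 10% glucose TSB) on polystyrene coupons. Simulated regimens ran 72 h in SMHB, duplicate models. Three coupons per time point (0–72 h) were saline-washed, vortexed and sonicated, and drop-plated on TSA. Reduction is log10 CFU/ml versus start; ≥3-log10 counts as bactericidal.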

The subject of data set [8] is Staphylococcus aureus. The experiment in a line: fCmax in Staphylococcus aureus in in vitro pharmacokinetic/pharmacodynamic model at 10 mg/kg every 24 hrs. The class given is ADME, organism-based. Set-up: dose 10 mg/kg. A digest of the protocol:
(§3)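 Biofilm reactor with polystyrene coupons, simulating human free-drug profiles in supplemented Mueller-Hinton broth (calcium 25 μg/ml, magnesium 12.5 μg/ml) after a 40-h biofilm conditioning phase. Vancomycin was measured by fluorescence polarization immunoassay (lower limit 2 μg/ml). […] Half-life, AUC and peak were derived by the trapezoidal method.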

Data set [9] in a line: AUC (0 to 24 hrs) in Staphylococcus aureus in in vitro pharmacokinetic/pharmacodynamic model at 10 mg/kg every 24 hrs. Set-up: time < 24 hr, dose 10 mg/kg. The format is ADME, organism-based. In short, it runs like this:
as §3

The nature of data set [10]: Half life in Staphylococcus aureus in in vitro pharmacokinetic/pharmacodynamic model at 10 mg/kg every 24 hrs. Details: dose 10 mg/kg. The class given is ADME, organism-based. In short, it runs like this: as §3
Data set [11] concerns Staphylococcus aureus. The experiment in a line: Bactericidal activity against methicillin-resistant Staphylococcus aureus N315 planktonic cell in in vitro pharmacokinetic/pharmacodynamic model assessed as decrease in bacterial count at 10 mg/kg every 24 hrs measured after 72 hrs. The format is functional. A digest of the protocol: as §1
The test system of data set [12] is Staphylococcus aureus. The experiment in a line: Bactericidal activity against Staphylococcus aureus in in vitro pharmacokinetic/pharmacodynamic model assessed as decrease in planktonic cell count at 10 mg/kg every 24 hrs. The format is functional. A digest of the protocol:
(§4)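 Planktonic cells were sampled (≈1 ml) from the flow biofilm reactor at 0, 4, 8, 24, 32, 48, 56 and 72 h during simulated regimens in SMHB, with duplicate models. Samples were serially diluted or vacuum-filtered against carryover, spiral-plated on TSA, and grown 24 h at 37°C; detection limit 1–2 log10 CFU/ml. Bactericidal means a ≥3-log10 CFU/ml fall from the starting inoculum.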

The nature of data set [13]: AUC (0 to 24 hrs) in Staphylococcus aureus in in vitro pharmacokinetic/pharmacodynamic model at 250 mg every 12 hrs. Details: dose 250 mg, time < 24 hr. The format is ADME, organism-based.
Data set [14] can be described thus: Half life in Staphylococcus aureus in in vitro pharmacokinetic/pharmacodynamic model at 250 mg every 12 hrs. The class given is ADME, organism-based.
For data set [15], the system named is Staphylococcus aureus. Kind of data set: fCmax in Staphylococcus aureus in in vitro pharmacokinetic/pharmacodynamic model at 250 mg every 12 hrs. The format is ADME, organism-based.
For data set [16], the system named is Staphylococcus aureus. The experiment in a line: Bactericidal activity against Staphylococcus aureus in in vitro pharmacokinetic/pharmacodynamic model assessed as decrease in biofilm bacterial count at 400 mg every 24 hrs. The format is functional. A digest of the protocol: as §2
Data set [17] relates to Staphylococcus aureus. The experiment in a line: Bactericidal activity against Staphylococcus aureus in in vitro pharmacokinetic/pharmacodynamic model assessed as decrease in planktonic cell count at 400 mg every 24 hrs measured after 72 hrs. The class given is functional. In short, it runs like this: as §4
Data set [18] concerns Staphylococcus aureus. Kind of data set: Bactericidal activity against Staphylococcus aureus in in vitro pharmacokinetic/pharmacodynamic model assessed as decrease in biofilm bacterial count at 400 mg every 24 hrs measured after 72 hrs. The format is functional. A digest of the protocol:
as §2

Data set [19] in a line: AUC (0 to 24 hrs) in Staphylococcus aureus in in vitro pharmacokinetic/pharmacodynamic model at 400 mg every 24 hrs. The class given is ADME, organism-based. Set-up: time < 24 hr, dose 400 mg.
Data set [20] has as its system Staphylococcus aureus. Kind of data set: Bactericidal activity against Staphylococcus aureus in in vitro pharmacokinetic/pharmacodynamic model assessed as decrease in planktonic cell count at 400 mg every 24 hrs. The class given is functional. A digest of the protocol: as §4
The test system of data set [21] is Staphylococcus aureus. Kind of data set: fCmax in Staphylococcus aureus in in vitro pharmacokinetic/pharmacodynamic model at 400 mg every 24 hrs. The class given is ADME, organism-based.
Data set [22] concerns Staphylococcus aureus. Kind of data set: Antimicrobial activity against methicillin-resistant Staphylococcus aureus N315 assessed as inhibition of bacterial biofilm formation by CLSI broth microdilution method. The class given is functional. In short, it runs like this: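 Biofilm MIC determined using the modified Calgary biofilm device method.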
The nature of data set [23]: AUC (0 to 24 hrs) in Staphylococcus aureus in in vitro pharmacokinetic/pharmacodynamic model at 600 mg every 24 hrs. The format is ADME, organism-based. Set-up: dose 600 mg, time < 24 hr.
The test system of data set [24] is Staphylococcus aureus. Kind of data set: fCmax in Staphylococcus aureus in in vitro pharmacokinetic/pharmacodynamic model at 600 mg every 24 hrs. The class given is ADME, organism-based.
Data set [25] can be described thus: Half life in Staphylococcus aureus in in vitro pharmacokinetic/pharmacodynamic model. The format is ADME, organism-based. In short, it runs like this: as §3
Data set [26] in a line: AUC (0 to 24 hrs) in Staphylococcus aureus in in vitro pharmacokinetic/pharmacodynamic model. Set-up: time < 24 hr. The format is ADME, organism-based. A digest of the protocol:
as §3

For data set [27], the system named is Staphylococcus aureus. The experiment in a line: fCmax in Staphylococcus aureus in in vitro pharmacokinetic/pharmacodynamic model. The format is ADME, organism-based. A digest of the protocol: as §3

Converted amounts (≈) assume the structure as drawn. The source made the active and inactive calls. The calls are words filed in the database; no cut-off is given here.

For the molecule `CCCCCCCCCC(=O)N[C@@H](Cc1c[nH]c2ccccc12)C(=O)N[C@H](CC(N)=O)C(=O)N[C@@H](CC(=O)O)C(=O)N[C@@H]1C(=O)NCC(=O)N[C@@H](CCCN)C(=O)N[C@@H](CC(=O)O)C(=O)N[C@H](C)C(=O)N[C@@H](CC(=O)O)C(=O)NCC(=O)N[C@H](CO)C(=O)N[C@@H]([C@H](C)CC(=O)O)C(=O)N[C@@H](CC(=O)c2ccccc2N)C(=O)O[C@@H]1C`, the outcome in the data set on Staphylococcus aureus [1] was inactive. For the same molecule, the minimum inhibitory concentration (MIC) in the data set on Staphylococcus aureus [2] and in the data set on Staphylococcus aureus [3] was 0.125 µg/mL (≈ 0.0771 µM) each time. For the same molecule, the MBIC with Staphylococcus aureus [4] amounted to 2 µg/mL. Besides, the log10CFU/ml in the data set on Staphylococcus aureus [5] is listed as 2.73; in the data set with Staphylococcus aureus [7] it was 2.83; in the data set on Staphylococcus aureus [11] it was 2.78; in the data set on Staphylococcus aureus [12] it was 2.2. In addition, the result with Staphylococcus aureus [6] was Active. In the data set on Staphylococcus aureus [8], this molecule returned a fCmax of 11.79 µg/mL. The molecule also came in with an AUC at 24 h in [9] of 200000 ng·h/mL. This molecule also showed a half-life in data set [10] of 8.21 h.
`CC[C@H]1OC(=O)[C@H](C)[C@@H](O[C@H]2C[C@@](C)(OC)[C@@H](O)[C@H](C)O2)[C@H](C)[C@@H](O[C@@H]2O[C@H](C)C[C@H](N(C)C)[C@H]2O)[C@](C)(OC)C[C@@H](C)C(=O)[C@H](C)[C@@H](O)[C@]1(C)O` [CLARITHROMYCIN] registered an MIC against Staphylococcus aureus [2] greater than 128 µg/mL. Besides, the MBIC with Staphylococcus aureus [4] was greater than 128 µg/mL. The exposure (AUC) at 24 h in [13] was determined as 6530 ng·h/mL. Also, in data set [14], the half-life is 3.91 h. The molecule also had a fCmax with Staphylococcus aureus [15] of 1.15 µg/mL.
As for `COc1c(N2C[C@@H]3CCCN[C@@H]3C2)c(F)cc2c(=O)c(C(=O)O)cn(C3CC3)c12` [MOXIFLOXACIN], the log10CFU/ml in the data set with Staphylococcus aureus [16] worked out at 2.38; in the data set on Staphylococcus aureus [17], 4.04; in the data set on Staphylococcus aureus [18], 4.06; in the data set on Staphylococcus aureus [20] it was 2.33. Besides, the exposure (AUC) at 24 h in data set [19] amounted to 44200 ng·h/mL. In the data set on Staphylococcus aureus [21], the fCmax turned out to be 2.52 µg/mL.
Regarding `CO[C@H]1/C=C/O[C@@]2(C)Oc3c(C)c(O)c4c(O)c(c(/C=N/N5CCN(C)CC5)c(O)c4c3C2=O)NC(=O)/C(C)=C\C=C\[C@H](C)[C@H](O)[C@@H](C)[C@@H](O)[C@@H](C)[C@H](OC(C)=O)[C@@H]1C` [RIFAMPIN], the MBIC with Staphylococcus aureus [22] was less than 0.0625 µg/mL. This molecule gave an exposure (AUC) at 24 h in data set [23] of 19600 ng·h/mL. This molecule also had a fCmax in the data set with Staphylococcus aureus [24] of 3.82 µg/mL. In addition, the MIC against Staphylococcus aureus [3] is less than 0.0625 µg/mL.
With `CN[C@H](CC(C)C)C(=O)N[C@H]1C(=O)N[C@@H](CC(N)=O)C(=O)N[C@H]2C(=O)N[C@H]3C(=O)N[C@H](C(=O)N[C@H](C(=O)O)c4cc(O)cc(O)c4-c4cc3ccc4O)[C@H](O)c3ccc(c(Cl)c3)Oc3cc2cc(c3O[C@@H]2O[C@H](CO)[C@@H](O)[C@H](O)[C@H]2O[C@H]2C[C@](C)(N)[C@H](O)[C@H](C)O2)Oc2ccc(cc2Cl)[C@H]1O` [VANCOMYCIN], in the data set on Staphylococcus aureus [22], the MBIC is 2 µg/mL. This molecule also showed a half-life in [25] of 5.91 h. Also, inhibition of growth in the data set on Staphylococcus aureus [3] (MIC) required 0.25 µg/mL (≈ 0.173 µM). The exposure AUC(0-t) at 24 h in data set [26] worked out at 193000 ng·h/mL. In the data set with Staphylococcus aureus [27], this molecule registered a fCmax of 22.6 µg/mL.

For the origin of these results see ChEMBL document CHEMBL1671745 (Antimicrob Agents Chemother, 2010).
